This is an account of results in publication PMC5569452 (Iranian Journal of Basic Medical Sciences, 2017).

A word on the IC50: it is the point on the concentration scale where inhibition reaches its midpoint. Low readings indicate inhibition by little substance, high ones a need for much substance.

Counter-ions that a name gives are not always drawn.

For test [1], the system named is isolated rat atria. The test is described as follows: Spontaneously beating isolated rat atria, atria contraction force.
In test [2] the test system is isolated rat atria. Briefly: Spontaneously beating isolated rat atria, atria contraction rate. The settings on record: for ACR increase, percentage over the base line: compound alone, 100 μM; for isoprenaline-induced ACR in presence of compound: isoprenaline 10^-6 M + compound 10^-4 M. The essentials:
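Male Wistar rats (250-350 g) given reserpine 5 mg/kg i.p. 24 hr before euthanasia; thiopental 80 mg/kg i.p. anaesthesia. Whole atria hung at ~0.5 g resting tension in Krebs-Henseleit (95% O2/5% CO2, 37 °C, pH 7.4), equilibrated 30 min. Solvent or test compound (10 or 100 μM) added; after 20 min, cumulative isoprenaline. Contractions counted per minute; % increase over baseline; mean ± SEM, 5-6 experiments.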

For test [3], the target named is PDE3A (Homo sapiens, UniProt Q14432). Briefly: PDE assay kit. Format: biochemical.
Sequence of PDE3A (Q14432 whole entry): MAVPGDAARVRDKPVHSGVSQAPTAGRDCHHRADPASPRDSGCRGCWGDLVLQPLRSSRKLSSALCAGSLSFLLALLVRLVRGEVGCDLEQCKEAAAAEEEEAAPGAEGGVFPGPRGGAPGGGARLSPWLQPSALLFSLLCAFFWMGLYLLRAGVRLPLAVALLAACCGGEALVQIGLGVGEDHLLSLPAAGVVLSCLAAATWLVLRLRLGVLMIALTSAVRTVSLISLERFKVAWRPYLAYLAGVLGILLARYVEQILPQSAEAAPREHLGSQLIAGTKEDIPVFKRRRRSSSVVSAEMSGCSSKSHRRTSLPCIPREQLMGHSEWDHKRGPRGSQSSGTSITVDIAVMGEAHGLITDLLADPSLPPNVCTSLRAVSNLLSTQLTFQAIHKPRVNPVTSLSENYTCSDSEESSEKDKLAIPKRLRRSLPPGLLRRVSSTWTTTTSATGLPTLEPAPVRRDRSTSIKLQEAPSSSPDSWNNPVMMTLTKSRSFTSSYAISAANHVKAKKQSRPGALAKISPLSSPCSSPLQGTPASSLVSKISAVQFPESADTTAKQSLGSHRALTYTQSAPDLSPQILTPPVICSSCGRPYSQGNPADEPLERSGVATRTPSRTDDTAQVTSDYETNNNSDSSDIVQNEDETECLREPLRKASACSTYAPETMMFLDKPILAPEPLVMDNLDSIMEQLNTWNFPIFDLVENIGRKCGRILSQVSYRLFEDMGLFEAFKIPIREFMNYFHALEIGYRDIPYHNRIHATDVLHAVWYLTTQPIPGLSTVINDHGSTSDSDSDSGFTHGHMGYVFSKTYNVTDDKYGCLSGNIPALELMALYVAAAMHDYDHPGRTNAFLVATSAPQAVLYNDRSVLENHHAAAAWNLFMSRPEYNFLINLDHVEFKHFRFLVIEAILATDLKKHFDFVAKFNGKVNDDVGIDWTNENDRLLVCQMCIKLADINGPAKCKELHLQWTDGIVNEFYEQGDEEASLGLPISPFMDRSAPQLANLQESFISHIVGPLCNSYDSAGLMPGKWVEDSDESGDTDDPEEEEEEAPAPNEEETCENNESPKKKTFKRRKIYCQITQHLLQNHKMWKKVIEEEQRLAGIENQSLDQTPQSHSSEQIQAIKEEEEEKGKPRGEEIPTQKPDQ
The mark [4] stands for this setting: compound 100 μM, cumulative isoprenaline.
Setting [5] is: Cont: solvent + 1 μM isoprenaline (isoprenaline alone).

For the compound `Cc1cc(=O)[nH]c2ccc(OCCCC(=O)N3CCCC3)cc12` [mc6, 6-(4-oxo-4-(pyrrolidin-1-yl)butoxy)-4-methylquinolin-2(1H)-one], the “ACF increase, percentage over the base line” value in test [1] (compound alone, 100 μM) was found to be 11±4%. For the same compound, in test [2], the “ACR increase, percentage over the base line” value (“ACR increase, percentage” below) stood at 65±6% and the “isoprenaline-induced ACR in presence of compound” value was determined as 91±6 % HSBL.
Regarding `Cc1cc(=O)[nH]c2ccc(OCCCC(=O)N3CCC(C)CC3)cc12` [mc2, 6-(4-(4-methylpiperidin-1-yl)-4-oxobutoxy)-4-methylquinolin-2(1H)-one], in test [1] (10 μM mc2 + 1 μM isoprenaline), the “ACF (% increase baseline)” value is reported as 3±1 % increase baseline. The “ACF (% increase baseline)” value in test [1] (100 μM mc2 + 1 μM isoprenaline) is recorded as 60±5 % increase baseline. Besides, in test [1] (compound alone, 100 μM, 20 min), the “ACF reached in 20 min” value worked out at 40±7 % HSBL and the “ACFmin within 20 min” value is listed as 36±6 % HDBL. Moreover, the “ACF change when compound was added (initial)” value in test [1] (compound alone, 100 μM, at addition) was -1.76%. In test [1] (compound alone, 100 μM), the “ACFmax at the beginning of adding the compound” value is reported as “increased continuously from the beginning” and the “ACFmin at the beginning of adding the compound (initial decrease)” value is recorded as -6 % HDBL. Further, the “isoprenaline-augmented ACF in presence of compound” value in test [1] (isoprenaline 10^-6 M + compound 10^-5 M) was found to be 3±1 % HSBL. Moreover, the IC50 in test [3] stood at 2 µM. Moreover, the “ACR (% increase baseline)” value in test [2] (10 μM mc2 + 1 μM isoprenaline) is recorded as 50±10 % increase baseline. In test [2] (100 μM mc2 + 1 μM isoprenaline), the “ACR (% increase baseline)” value was 6±7 % increase baseline. In test [2], the “ACR increase, percentage” value is on record as “did not change”.
As to `Cc1cc(=O)[nH]c2ccc(OCCCC(=O)N3CCC(O)CC3)cc12` [mc3, 6-(4-(4-hydroxypiperidin-1-yl)-4-oxobutoxy)4-methylquinolin-2(1H)-one], the “effect on isoprenaline concentration-response curve (ACF)” value in test [1] (setting [4]) is listed as “did not change”. For the same compound, the “ACF increase, percentage over the base line” value in test [1] (compound alone, 100 μM) was “did not change”. The compound further came in with an IC50 in test [3] of 1 µM. For the same compound, the “effect on isoprenaline concentration-response curve (ACR)” value in test [2] (setting [4]) is recorded as “did not make any significant changes”. Further, in test [2], the “ACR increase, percentage” value is “did not change”.
As to `CN(C(=O)CCCOc1ccc2[nH]c(=O)ccc2c1)C1CCCCC1` [cilostamide, 4-(1,2-dihydro-2-oxoquinolin-6-hydroxy)-N-cyclohexyl-N-methylbutanamide], in test [1] (compound + isoprenaline 3×10^-6 M), the “maximum ACFmax in combination with isoprenaline” value came out at 25±5 % HSBL. Also, the “maximum ACFmin in combination with isoprenaline” value in test [1] (compound + isoprenaline 10^-6 M) came to 39 ±7 % HDBL. Further, the “potentiation of the effect of isoprenaline on ACF” value in test [1] (compound added 20 min before isoprenaline) is given as “about 2.86 fold”. Also, in test [1] (compound alone, 100 μM, 20 min), the “ACFmax within 20 min” value amounted to 11±6 % HSBL and the “ACFmin within 20 min” value was found to be 16±6 % HDBL. For the same compound, in test [1] (compound alone, 100 μM), the “ACFmax at the beginning of adding the compound” value was 24±9 % HSBL and the “ACFmin at the beginning of adding the compound (initial decrease)” value was 9±4 % HDBL. Besides, in test [2], the “ACR increase, percentage” value is listed as 42±10% and the “isoprenaline-induced ACR in presence of compound” value was 51±11 % HSBL.
With `CC(C)NCC(O)c1ccc(O)c(O)c1` (stereo not shown) [isoprenaline, isoprenaline hydrochloride], the “ACF (% increase baseline)” value in test [1] (setting [5]) amounted to 14±6 % increase baseline. Besides, the “threshold concentration of ACFmax curve” value in test [1] (isoprenaline alone) was 10^-10 M. Besides, the “maximum ACFmax” value in test [1] (isoprenaline alone, 3×10^-8 M) was 21 % HSBL. In test [1] (isoprenaline alone, 10^-6 M), the “ACF maximum, higher than systolic base line (HSBL)” value is recorded as 14±6 % HSBL and the “ACFmin, higher than diastolic base line (HDBL)” value was found to be 10.23±5 % HDBL. The “threshold concentration for ACF increase” value in test [1] (isoprenaline alone, cumulative concentrations) is recorded as 10^-10 M. The “ACR (% increase baseline)” value in test [2] (setting [5]) stood at 68±12 % increase baseline. Moreover, the “threshold concentration for ACR increase” value in test [2] (isoprenaline alone) is 10^-10 M.
